# Reference: ChEMBL document CHEMBL3867488 (ACS Med Chem Lett, 2016)
# Tests used:
# [1] = Agonist activity at LXR-beta in cynomolgus monkey whole blood assessed as ABCA1 gene induction by measuring ABCA1 mRNA level after 4 hrs by SYBR-Green dye-based Q-PCR analysis; format: tissue-based; conditions: Macaca fascicularis
# [2] = target: T1, Oxysterols receptor LXR-beta (Homo sapiens, UniProt P55055); test: Agonist activity at LXR-beta in human HeLa cells assessed as induction of ABCA1 by beta-galactosidase/luciferase reporter gene assay; format: cell-based
# T1 sequence (P55055 whole entry): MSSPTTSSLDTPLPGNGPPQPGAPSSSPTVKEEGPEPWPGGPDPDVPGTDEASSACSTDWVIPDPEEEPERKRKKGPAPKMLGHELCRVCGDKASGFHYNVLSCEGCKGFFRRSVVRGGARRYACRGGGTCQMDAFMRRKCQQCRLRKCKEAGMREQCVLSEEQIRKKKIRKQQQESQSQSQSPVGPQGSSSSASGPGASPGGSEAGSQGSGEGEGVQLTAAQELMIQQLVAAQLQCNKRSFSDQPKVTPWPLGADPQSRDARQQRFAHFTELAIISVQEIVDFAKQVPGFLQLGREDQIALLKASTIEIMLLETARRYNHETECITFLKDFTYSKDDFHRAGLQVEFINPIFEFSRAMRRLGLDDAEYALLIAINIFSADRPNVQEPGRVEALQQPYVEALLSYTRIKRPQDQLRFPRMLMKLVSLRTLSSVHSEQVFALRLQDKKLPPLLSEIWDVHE
# Method in brief: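 HeLa cells carrying endogenous LXRα and LXRβ receptors, transfected with an ABCA1 LXREx3 reporter construct; agonist-driven reporter induction measured.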
# [3] = target: T2, Oxysterols receptor LXR-beta (Homo sapiens) (UniProt P55055); test: Agonist activity at human LXR-beta expressed in African green monkey CV1 cells measured after 18 to 20 hrs by luciferase reporter gene assay relative to pan agonist 1-(2,4-difluorobenzyl)-2-oxo-6-(4-phenoxyphenyl)-4-(trifluoromethyl)-1,2-dihydropyridine-3-carbonitrile; format: cell-based; conditions: CV-1
# T2 sequence (whole entry): T1 sequence (P55055 whole entry)
# [4] = Effect on plasma triglyceride level in cynomolgus monkey at 0.1 mg/kg, po qd administered via gavage for 14 days measured after 24 hrs of last-dose relative to base line; format: ADME, organism-based, Macaca fascicularis; conditions: in vivo
# Method in brief: (§1)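 Cynomolgus monkeys dosed for 14 days, with groups at 0.1, 0.3 and 1 mg/kg. Plasma triglycerides expressed as percent change over baseline, with significance by ANOVA. Plasma drug exposure sampled 5 h post-dose. ABCG1 induction in blood cells monitored in the same animals.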
# [5] = system: Cynomolgus monkey; test: In vivo agonist activity at LXR-beta in cynomolgus monkey assessed as ABCG1 gene induction by measuring total RNA level at 1 mg/kg, po qd administered via gavage for 14 days measured after 5 to 6 hrs of last-dose relative to control; format: functional, Macaca fascicularis
# Method in brief: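 Cynomolgus monkeys dosed daily for 14 days. ABCG1 mRNA induction measured in blood cells on day 14 and expressed as fold change. Plasma drug concentration taken about 5 h post-dose. Plasma triglycerides also measured against baseline, with significance by ANOVA.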
# [6] = target: T1, Oxysterols receptor LXR-beta; test: Agonist activity at LXR-beta in human whole blood assessed as ABCA1 gene induction by measuring ABCA1 mRNA level after 4 hrs by SYBR-Green dye-based Q-PCR analysis; format: tissue-based
# [7] = Plasma concentration in cynomolgus monkey at 0.3 mg/kg, po qd administered via gavage for 14 days measured after 5 hrs of last-dose by LC/MS/MS analysis; format: ADME, organism-based, Macaca fascicularis
# Method in brief: (§2)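 Cynomolgus monkeys dosed daily for 14 days. On day 14, plasma drug concentration was taken 5 h post-dose. Plasma triglycerides were expressed as % elevation over baseline, with significance tested by ANOVA (p < 0.05).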
# [8] = Plasma concentration in cynomolgus monkey at 1 mg/kg, po qd administered via gavage for 14 days measured after 5 hrs of last-dose by LC/MS/MS analysis; format: ADME, organism-based, Macaca fascicularis; method in brief: as §2
# [9] = Effect on plasma triglyceride level in cynomolgus monkey at 0.3 mg/kg, po qd administered via gavage for 14 days measured after 24 hrs of last-dose relative to base line; format: ADME, organism-based, Macaca fascicularis; conditions: in vivo; method in brief: as §1
compound,measurement,setting,value
CC(C)(O)c1cn(-c2ccc(-c3cc(F)c(CO)c(S(C)(=O)=O)c3)cc2F)c(C(C)(C)c2c(Cl)cccc2Cl)n1 [BMS-852927],EC50,[1],5 nM
same,EC50,[2],0.6 nM
same,Efficacy,[3],88%
same,Activity,[4],20%
same,fold change (FC),[5],11
same,EC50,[6],9 nM
same,concentration at 5 h,[7],22 nM
same,concentration at 5 h,[8],57 nM
same,Activity,[9],8%
